For assay [1], the target named is T1, Endothelin receptor type B (Rattus norvegicus, UniProt P21451).
T1 sequence (P21451 whole entry): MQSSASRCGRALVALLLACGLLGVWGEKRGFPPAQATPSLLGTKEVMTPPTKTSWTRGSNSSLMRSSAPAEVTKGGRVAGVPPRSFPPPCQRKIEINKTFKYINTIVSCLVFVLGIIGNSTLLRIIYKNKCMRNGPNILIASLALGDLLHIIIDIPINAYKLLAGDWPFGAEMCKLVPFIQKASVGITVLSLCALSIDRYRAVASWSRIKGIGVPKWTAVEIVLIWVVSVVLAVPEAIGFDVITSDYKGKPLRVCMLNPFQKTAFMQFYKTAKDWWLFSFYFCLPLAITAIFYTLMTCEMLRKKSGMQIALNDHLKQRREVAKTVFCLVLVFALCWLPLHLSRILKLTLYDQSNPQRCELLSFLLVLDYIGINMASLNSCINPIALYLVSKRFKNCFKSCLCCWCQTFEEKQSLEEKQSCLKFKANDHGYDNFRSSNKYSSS
Briefly: Tested for antagonistic activity against Endothelin B receptor in the rat cerebellum. Type of assay: functional, tissue-based.

Assay [2] has as its target T2, Endothelin receptor type B (Homo sapiens, UniProt P24530).
T2 sequence (P24530 whole entry): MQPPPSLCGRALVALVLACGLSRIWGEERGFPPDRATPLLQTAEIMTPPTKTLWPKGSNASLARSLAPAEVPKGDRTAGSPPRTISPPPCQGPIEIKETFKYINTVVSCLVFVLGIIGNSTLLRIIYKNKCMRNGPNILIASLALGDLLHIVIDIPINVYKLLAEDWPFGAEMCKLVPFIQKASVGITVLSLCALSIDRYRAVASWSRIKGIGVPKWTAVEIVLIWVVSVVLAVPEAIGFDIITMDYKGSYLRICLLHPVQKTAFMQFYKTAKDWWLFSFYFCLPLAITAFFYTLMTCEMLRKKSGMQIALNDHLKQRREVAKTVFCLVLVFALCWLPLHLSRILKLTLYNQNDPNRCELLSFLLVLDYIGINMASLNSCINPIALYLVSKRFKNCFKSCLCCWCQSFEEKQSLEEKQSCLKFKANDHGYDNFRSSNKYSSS
Briefly: Tested for antagonistic activity against Endothelin B receptor in human (CHO expressed). Type of assay: functional. The method in brief:
(§1)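 Membranes from cultured CHO-K1 cells expressing cloned human ETB receptor, incubated with [125I]ET-3 alone or with increasing unlabelled ligand concentrations, 37 °C, 2 h. Filtration separated bound from free ligand; gamma counting. Nonspecific binding measured with 100 nM unlabelled ET-3. One-site nonlinear least-squares fit of specific binding. IC50 from single competition experiments, triplicate points.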

The target of assay [3] is T2, Endothelin receptor type B. Put plainly: Tested for antagonistic activity against Endothelin B receptor in the humans (CHO expressed). It is filed as functional. In outline:
as §1

In a further assay the target is T3, Endothelin-1 receptor (Homo sapiens, UniProt P25101).
T3 sequence (P25101 whole entry): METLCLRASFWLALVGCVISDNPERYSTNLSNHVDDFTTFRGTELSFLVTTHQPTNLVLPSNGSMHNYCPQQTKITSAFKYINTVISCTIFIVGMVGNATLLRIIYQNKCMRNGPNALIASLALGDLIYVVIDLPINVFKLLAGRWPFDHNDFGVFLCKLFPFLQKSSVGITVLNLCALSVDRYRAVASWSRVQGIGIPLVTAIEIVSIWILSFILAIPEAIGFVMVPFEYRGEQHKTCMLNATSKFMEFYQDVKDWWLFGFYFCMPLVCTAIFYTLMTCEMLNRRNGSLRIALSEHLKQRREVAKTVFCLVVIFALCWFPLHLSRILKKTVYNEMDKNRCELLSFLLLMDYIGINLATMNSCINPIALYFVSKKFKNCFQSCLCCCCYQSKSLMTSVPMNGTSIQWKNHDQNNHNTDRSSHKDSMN
Put plainly: Antagonistic activity against human Endothelin A receptor expressed in LtK. It is filed as functional.

In ChEMBL document CHEMBL1128292, “Discovery of a novel series of orally active non-peptide endothelin-A (ETA) receptor-selective antagonists” (J Med Chem, 1995) one finds IC50 data, which are given here for 16 molecules.

Molecules are shown by their SMILES. Some results are limits rather than exact numbers.

What is called IC50 is the concentration that inhibits the measured activity by half. Low readings indicate inhibition by little substance, high ones a need for much substance. Take `COc1ccc(C2(O)OC(=O)C(c3ccc4c(c3)OCO4)=C2Cc2ccccc2)cc1` (stereo unspecified) [PD-155080]: the concentration for half-maximal inhibition (IC50) in assay [1] was determined as 0.5 µM; in assay [2] it was 4.55 µM.

Regarding `COc1ccc(CC2=C(c3ccc(OC)cc3)C(=O)OC2(O)c2ccc(OC)cc2)cc1` (stereo unspecified), in assay [3], the IC50 was > 2500 nM.

In the case of `COc1ccc(C2(O)OC(=O)C(c3ccc4c(c3)OCO4)=C2Cc2ccccc2)cc1C` (stereo unspecified), the values for the IC50 (in assay [3]; against Endothelin-1 receptor) were 1750 nM and 12 nM, respectively.

Turning to `COc1ccc(C2(O)OC(=O)C(c3ccc4c(c3)OCO4)=C2Cc2ccc(Cl)cc2)cc1` (stereo unspecified), the IC50 in assay [3] is > 2500 nM.

Regarding `COc1ccc(C(=O)/C(Cc2cc(OC)c(OC)c(OC)c2)=C(\C(=O)O)c2ccc3c(c2)OCO3)cc1` [PD-156707 SODIUM], the IC50 worked out at 417 nM in assay [3] and 0.31 nM on Endothelin-1 receptor.

On to `O=C1OC(O)(c2ccc(Cl)cc2)C(Cc2ccccc2)=C1c1ccc2c(c1)OCO2` (stereo unspecified), for which the IC50 in assay [1] worked out at 5.2 µM; in assay [3], 27000 nM.

As for `COc1ccc(CC2=C(c3ccc(Cl)cc3)C(=O)OC2(O)c2ccc(OC)cc2)cc1` (stereo unspecified), the half-inhibitory concentration (IC50) in assay [3] is > 2500 nM.

Take `COc1ccc(CC2=C(c3ccc4c(c3)OCO4)C(=O)OC2(O)c2ccc(OC)cc2)cc1` (stereo unspecified): the IC50 in assay [3] is 1550 nM. This counts as single-digit micromolar.

`O=C1OC(O)(c2ccccc2)C(Cc2ccccc2)=C1c1ccc2c(c1)OCO2` (stereo unspecified): the results for the IC50 in assay [1] and in assay [2] were 22 µM and 30 µM, respectively.

In the case of `COc1ccc(C2(O)OC(=O)C(c3ccc4c(c3)OCO4)=C2Cc2ccc(C)cc2)cc1` (stereo unspecified), the results for the 50% inhibitory concentration (IC50) (in assay [1]; in assay [3]; against Endothelin-1 receptor) were 4.5 µM, 390 nM and 51 nM, respectively.

`Cc1ccc(C2(O)OC(=O)C(c3ccc4c(c3)OCO4)=C2Cc2ccccc2)cc1` (stereo unspecified): the IC50 in assay [1] was 4.5 µM; in assay [2], > 25 µM.

For `COc1ccc(CC2=C(c3ccc(C)cc3)C(=O)OC2(O)c2ccc(OC)cc2)cc1` (stereo unspecified), in assay [3], the IC50 was > 2700 nM.

As to `COc1ccc(C2(O)OC(=O)C(c3ccc4c(c3)OCO4)=C2Cc2ccc(OC)c(C)c2)cc1` (stereo unspecified), the 50% inhibitory concentration (IC50) stood at 1140 nM in assay [3] and 2.4 nM against Endothelin-1 receptor.

In the case of `COc1ccc(CC2=C(c3ccc(Cl)c(Cl)c3)C(=O)OC2(O)c2ccc(OC)cc2)cc1` (stereo unspecified), the values for the concentration for half-maximal inhibition (IC50) (in assay [3]; against Endothelin-1 receptor) were > 2500 nM and 170 nM, respectively.

As for `O=C1OC(O)(c2ccc(Cl)c(Cl)c2)C(Cc2ccccc2)=C1c1ccc2c(c1)OCO2` (stereo unspecified), the IC50 in assay [3] is > 25000 nM.

Consider `COc1ccc(CC2=C(c3ccccc3)C(=O)OC2(O)c2ccc(OC)cc2)cc1` (stereo unspecified), for which the IC50 in assay [3] is > 2500 nM.
